Test results reported in ChEMBL document CHEMBL4334458, “Design, synthesis and antibacterial evaluation of novel 15-membered 11a-azahomoclarithromycin derivatives with the 1, 2, 3-triazole side chain” (Eur J Med Chem, 2019).
In brackets after ≈: the same amount, converted by molar mass.

Tests used:
Staphylococcus aureus [1] = test: Bactericidal activity against erythromycin-susceptible Staphylococcus aureus ATCC 25923 incubated for 24 hrs followed by re-plating on tryptic soy agar plates for 24 hrs by broth microdilution assay; type: functional; settings: ATCC 25923, 24 h
Summary of the method: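 Built on the broth microdilution MIC set-up (CAMH, 24 h, 37 °C). After 24 h, contents of clear wells were plated on tryptic soy agar and incubated 24 h at 37 °C. MBC was taken as the lowest concentration giving no colonies.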

Escherichia coli = test: Antibacterial activity against penicillin-susceptible Escherichia coli ATCC 25922 incubated for 24 hrs by broth dilution method; type: functional; settings: ATCC 25922, 24 h
Summary of the method: (§1)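 CLSI broth microdilution in cation-adjusted Mueller-Hinton broth. Twofold dilutions spanned 0.25–128 or 0.5–256 µg/mL, with CAM and AZM as controls. Log-phase bacteria were added and incubated 24 h at 37 °C. MIC was read by turbidity as the concentration of the last clear well.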

Staphylococcus aureus [2] = test: Antibacterial activity against penicillin-resistant Staphylococcus aureus ATCC 31007 incubated for 24 hrs by broth dilution method; type: functional; settings: ATCC 31007, 24 h
Staphylococcus aureus [3] = test: Ratio of MBC to MIC for erythromycin-susceptible Staphylococcus aureus ATCC 25923; type: functional
Bacillus subtilis = test: Antibacterial activity against penicillin-susceptible Bacillus subtilis ATCC 9372 incubated for 24 hrs by broth dilution method; type: functional; settings: ATCC 9372, 24 h; summary of the method: as §1
Staphylococcus aureus [4] = test: Antibacterial activity against methicillin-resistant Staphylococcus aureus ATCC 43300 incubated for 24 hrs by broth dilution method; type: functional; settings: ATCC 43300, 24 h
Staphylococcus aureus [5] = test: Antibacterial activity against erythromycin-susceptible Staphylococcus aureus ATCC 25923 incubated for 24 hrs by broth dilution method; type: functional; settings: ATCC 25923, 24 h; summary of the method: as §1
Streptococcus pyogenes [6] = test: Antibacterial activity against erythromycin-resistant Streptococcus pyogenes 2 clinical isolate incubated for 24 hrs by broth dilution method; type: functional
Streptococcus pyogenes [7] = test: Antibacterial activity against erythromycin-susceptible Streptococcus pyogenes 1 clinical isolate incubated for 24 hrs by broth dilution method; type: functional; summary of the method: as §1
Streptococcus pneumoniae [8] = test: Antibacterial activity against erythromycin-resistant Streptococcus pneumoniae B1 expressing the ermB incubated for 24 hrs by broth dilution method; type: functional
Pseudomonas aeruginosa = test: Antibacterial activity against penicillin-susceptible Pseudomonas aeruginosa ATCC 27853 incubated for 24 hrs by broth dilution method; type: functional; settings: ATCC 27853, 24 h; summary of the method: as §1
MCF7 = test: Cytotoxicity against human MCF7 cells assessed as viable cells up to 32 ug/ml incubated for 24 hrs by MTT assay; type: cell-based; settings: mcf7, 24 h
Summary of the method: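 MCF-7 cells were seeded at 10^4 cells/well and allowed to settle overnight. Compound was added for 24 h, with CAM as control and DMSO as vehicle control. MTT (5 mg/mL stock) was then added for 4 h at 37 °C, formazan dissolved in DMSO for 10 min, and absorbance read at 570 nm. Read-out was percent viable cells.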

Streptococcus pneumoniae [9] = test: Antibacterial activity against erythromycin-resistant Streptococcus pneumoniae AB11 expressing the ermB and mefA incubated for 24 hrs by broth dilution method; type: functional

In the case of `CO[C@]1(C)C[C@@H](C)[C@H](O)[C@H](C)CN(C)C[C@H](COCc2cn(-c3ccccn3)nn2)OC(=O)[C@H](C)[C@@H](O[C@H]2C[C@@](C)(OC)[C@@H](O)[C@H](C)O2)[C@H](C)[C@H]1O[C@@H]1O[C@H](C)C[C@H](N(C)C)[C@H]1O`, the MBC (Staphylococcus aureus [1]) is reported as > 128 µg/mL, the MIC (Escherichia coli) is reported as 64 µg/mL (≈ 71.7 µM) and the MIC (Staphylococcus aureus [2]) is reported as > 256 µg/mL. The Ratio (Staphylococcus aureus [3]) was >512, the MIC (Bacillus subtilis) was ≤ 0.25 µg/mL and the MIC (Staphylococcus aureus [4]) was > 256 µg/mL. The MIC (Staphylococcus aureus [5]) was ≤ 0.25 µg/mL, the MIC (Streptococcus pyogenes [6]) was 128 µg/mL (≈ 143 µM) and the MIC (Streptococcus pyogenes [7]) was 0.5 µg/mL (≈ 0.56 µM). For the same molecule, the MIC (Streptococcus pneumoniae [8]) was > 256 µg/mL, the MIC (Pseudomonas aeruginosa) was 16 µg/mL (≈ 17.9 µM) and the Activity (MCF7) was “Non-Toxic”. The MIC (Streptococcus pneumoniae [9]) was 128 µg/mL (≈ 143 µM).
